Assays:
[1] = biological target: Cytochrome P450 3A4 (Homo sapiens, UniProt P08684); assay: Drug level in yeast cells expressing human CYP3A4 assessed as human CYP3A4-mediated compound formation by pre-incubated with 200 uM tebufenozide for 2 mins at 37 degC before NADPH addition by LC/MS method; type: ADME, cell-based; settings: recombinant enzyme
Summary of the method: (§1)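 Microsomes with 67 nM human P450 in 100 mM phosphate buffer, pH 7.4, preincubated 2 min at 37 °C. Reaction started with NADPH (1 mM final) at 37 °C and stopped at various times with two volumes of acetonitrile and shaking. After centrifugation (7,000 G, 10 min), the acetonitrile phase was analysed by HPLC and by LC/MS (ESI positive mode, m/z 100-500).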

[2] = Retention time of the compound by HPLC method; type: physicochemical
[3] = biological target: Cytochrome P450 2C19 (Homo sapiens, UniProt P33261); assay: Drug level in yeast cells expressing human CYP2C19 assessed as human CYP2C19-mediated compound formation by pre-incubated with 200 uM tebufenozide for 2 mins at 37 degC before NADPH addition by LC/MS method; type: ADME, cell-based; settings: recombinant enzyme; summary of the method: as §1
[4] = Selectivity index, ratio of Vmax for human CYP3A4-mediated metabolite-M1 formation to Vmax for human CYP2C19-mediated metabolite-M1 formation; settings: recombinant enzyme
Summary of the method: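 Microsomes with 67 nM human CYP3A4 or CYP2C19 in 100 mM phosphate buffer, pH 7.4, with tebufenozide (1–50, 2% acetonitrile), preincubated 2 min at 37 °C. NADPH (1 mM final) was added, and reactions were stopped with acetonitrile after 5 min (CYP3A4) or 10 min (CYP2C19). M1 was quantified by HPLC, and Km and Vmax were fitted from rate (mol/min/mol P450) against substrate concentration.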

[5] = Selectivity index, ratio of Km for human CYP3A4-mediated metabolite-M1 formation to Km for human CYP2C19-mediated metabolite-M1 formation; settings: recombinant enzyme

Sequence of Cytochrome P450 2C19 (P33261 whole entry): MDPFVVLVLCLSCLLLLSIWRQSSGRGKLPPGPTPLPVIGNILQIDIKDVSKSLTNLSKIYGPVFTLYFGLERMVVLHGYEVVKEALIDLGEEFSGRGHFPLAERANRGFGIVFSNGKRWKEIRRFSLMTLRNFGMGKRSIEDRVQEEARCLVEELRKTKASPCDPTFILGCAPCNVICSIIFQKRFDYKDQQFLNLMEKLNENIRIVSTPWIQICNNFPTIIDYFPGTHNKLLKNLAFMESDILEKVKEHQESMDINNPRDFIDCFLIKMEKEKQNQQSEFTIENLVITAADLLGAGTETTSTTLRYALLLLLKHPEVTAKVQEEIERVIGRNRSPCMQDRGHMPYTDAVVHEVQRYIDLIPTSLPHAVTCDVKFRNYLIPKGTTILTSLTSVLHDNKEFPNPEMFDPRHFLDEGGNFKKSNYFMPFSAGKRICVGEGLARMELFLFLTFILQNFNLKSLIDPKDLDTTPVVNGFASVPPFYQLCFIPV
Sequence of Cytochrome P450 3A4 (P08684 whole entry): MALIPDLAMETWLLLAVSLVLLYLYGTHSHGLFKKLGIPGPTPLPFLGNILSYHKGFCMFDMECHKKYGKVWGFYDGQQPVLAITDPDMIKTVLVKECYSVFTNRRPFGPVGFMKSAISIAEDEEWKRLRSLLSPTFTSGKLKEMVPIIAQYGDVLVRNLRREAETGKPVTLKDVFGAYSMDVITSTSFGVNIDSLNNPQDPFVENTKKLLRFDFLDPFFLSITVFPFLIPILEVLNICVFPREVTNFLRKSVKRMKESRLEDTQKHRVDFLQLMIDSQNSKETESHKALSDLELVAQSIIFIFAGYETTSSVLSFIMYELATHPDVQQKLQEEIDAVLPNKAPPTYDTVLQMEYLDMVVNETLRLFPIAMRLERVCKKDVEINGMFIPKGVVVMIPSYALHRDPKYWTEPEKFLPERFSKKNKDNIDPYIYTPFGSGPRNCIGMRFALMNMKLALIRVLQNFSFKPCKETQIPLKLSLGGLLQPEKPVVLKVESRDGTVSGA

SMILES | Drug metabolism [1] | Retention_time [2] | Drug metabolism [3] | Ratio [4] | Ratio [5]
CCc1ccc(C(=O)NN(C(=O)c2cc(C)cc(C)c2)C(C)(C)CO)cc1 | metabolite_detected | 14.5 min | – | – | –
CCc1ccc(C(=O)NN(C(=O)c2cc(C)cc(CO)c2)C(C)(C)C)cc1 | metabolite_detected | 10.5 min | – | – | –
Cc1cc(C)cc(C(=O)N(NC(=O)c2ccc(C(C)O)cc2)C(C)(C)C)c1 (racemic) | metabolite_detected | 9.5 min | metabolite_detected | – | –
CCc1ccc(C(=O)NN(C(=O)c2cc(C)cc(C)c2)C(C)(C)C)cc1 [TEBUFENOZIDE] | – | – | – | 6 | 4
C=Cc1ccc(C(=O)NN(C(=O)c2cc(C)cc(C)c2)C(C)(C)C)cc1 | – | 15 min | metabolite_detected | – | –
CC(=O)c1ccc(C(=O)NN(C(=O)c2cc(C)cc(C)c2)C(C)(C)C)cc1 | – | 12 min | metabolite_detected | – | –
